High-throughput results: PubChem, Johns Hopkins Ion Channel Center
Most compounds without a hit are left out; they make up all but 3.7% or so of the library.
KCNK9 block: blocks the human KCNK9 two-pore domain potassium channel; HEK293 KCNK9, FluxOR thallium flux fluorescence; stronger effect = lower value; B-score at 10 µM; 310,000 tested, 1.2% active; AID 488922;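 active = ratio B-score over 3 SD below the library mean, with starting fluorescence within 5 SD of its mean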;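 note: negative B-score means less thallium flux so channel inhibition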
hERG rescue: hERG (human) protection from proarrhythmic block | activation (rescue from dofetilide block), less the hit threshold, % at 10 µM | 310,000 tested, 0.51% active | AID 1511 | CHO-hERG, FluxOR thallium flux, dofetilide IC70 present;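 active = activation above the mean of controls blocked by dofetilide plus 5 SD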;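 note: thallium influx through hERG after potassium depolarization seen as dye fluorescence rise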
Target sequence (Q12809 whole entry, looked up): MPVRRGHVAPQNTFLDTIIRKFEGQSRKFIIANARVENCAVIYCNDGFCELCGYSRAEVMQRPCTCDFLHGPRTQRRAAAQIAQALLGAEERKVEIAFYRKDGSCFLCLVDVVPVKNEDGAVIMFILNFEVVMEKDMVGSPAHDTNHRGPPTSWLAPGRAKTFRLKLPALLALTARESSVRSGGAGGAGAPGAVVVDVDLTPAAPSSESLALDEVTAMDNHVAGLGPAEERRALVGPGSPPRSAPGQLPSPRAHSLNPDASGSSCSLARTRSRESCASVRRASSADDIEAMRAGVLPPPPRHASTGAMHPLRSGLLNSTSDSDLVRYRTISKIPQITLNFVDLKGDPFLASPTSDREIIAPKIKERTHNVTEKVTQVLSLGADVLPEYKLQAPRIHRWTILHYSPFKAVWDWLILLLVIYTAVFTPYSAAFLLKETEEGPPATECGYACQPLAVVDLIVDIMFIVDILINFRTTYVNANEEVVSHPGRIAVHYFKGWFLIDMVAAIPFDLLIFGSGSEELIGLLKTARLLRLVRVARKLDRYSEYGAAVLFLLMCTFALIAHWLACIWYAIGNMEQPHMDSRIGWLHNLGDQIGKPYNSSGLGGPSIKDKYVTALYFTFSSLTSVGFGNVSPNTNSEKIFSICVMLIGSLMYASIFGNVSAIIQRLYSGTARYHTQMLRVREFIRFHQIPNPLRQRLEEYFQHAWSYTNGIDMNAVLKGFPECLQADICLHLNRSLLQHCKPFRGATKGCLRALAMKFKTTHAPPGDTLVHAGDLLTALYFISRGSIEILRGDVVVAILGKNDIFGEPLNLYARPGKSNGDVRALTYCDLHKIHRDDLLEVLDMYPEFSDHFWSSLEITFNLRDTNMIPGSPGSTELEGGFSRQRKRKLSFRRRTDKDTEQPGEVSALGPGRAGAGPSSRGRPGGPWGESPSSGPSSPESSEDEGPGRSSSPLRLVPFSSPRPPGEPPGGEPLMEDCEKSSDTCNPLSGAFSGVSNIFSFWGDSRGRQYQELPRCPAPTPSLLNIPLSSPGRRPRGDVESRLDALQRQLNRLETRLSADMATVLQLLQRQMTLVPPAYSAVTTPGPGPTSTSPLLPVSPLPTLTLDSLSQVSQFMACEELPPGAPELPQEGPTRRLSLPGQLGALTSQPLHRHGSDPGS
KCNQ1 block: blocks the human KCNQ1 potassium channel; CHO-K1 KCNQ1, FluxOR thallium flux fluorescence; stronger effect = higher value; B-score at 10 µM; 310,000 tested, 1.3% active; P51787; AID 2642;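 active = compounds whose thallium flux B-score, printed positive for inhibition, exceeds three library SD while starting fluorescence stays within three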;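 note: channel opened by potassium depolarization with thallium stimulus after 20 min compound exposure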
KCNK3 block: human KCNK3 channel inhibition, primary screen | B-score at 10 µM | CHO-KCNK3 thallium flux, FluxOR fluorescence; stronger effect = lower value | O14649 | 340,000 tested, 0.84% active;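 active = B-score under library mean minus 4 SD, starting fluorescence ratio at most library mean plus 5 SD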;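 note: more negative B-score means stronger inhibition of thallium flux through KCNK3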
Kir21 inh: Kir2.1 (mouse) channel inhibition; P35561; HEK293-Kir2.1, FluxOR thallium flux fluorescence; stronger effect = lower value; B-score at 10 µM; 310,000 tested, 0.85% active; AID 1672;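 active = fluorescence ratio B-score at or below minus 3 SD of library scores, with starting-brightness B-score within 2 SD, cut at about -4.2 in these data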;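 note: channel flux triggered by added potassium and thallium sulfate stimulus; B-score of peak minus minimum fluorescence over baseline after thallium stimulus; more negative B-score means stronger Kir2.1 block with less thallium influx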
KCNQ1 pot: potentiators or activators of human KCNQ1 potassium channel; CHO-K1 KCNQ1, thallium flux FluxOR fluorescence; stronger effect = higher value; P51787; B-score at 10 µM; 310,000 tested, 0.35% active;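 active = fluorescence ratio B-score, a plate-corrected score, at least three library SD, with initial intensity B-score within 5 SD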
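assay system = KCNQ1-transfected CHO-K1 cells | medium = assay buffer with matched DMSO | probe or stimulus = depolarizing K+/Tl+ stimulus, K2SO4 and Tl2SO4 each 12.5 mM in 5x stock | dosing = single dose | incubation = dye 90 min, compound 20 min, room temperature | detection = kinetic FluxOR fluorescence, 10 s baseline plus 110 s post-stimulus | evaluation = ratio B score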
Starred values were filed as active, the others as inactive; i = inactive; nt = no result shown.

SMILES	KCNK9 block	hERG rescue	KCNQ1 block	KCNK3 block	Kir21 inh	KCNQ1 pot
Cc1cccc(NC(=O)c2cc(S(=O)(=O)N3CCCCC3)ccc2Cl)n1	nt	nt	nt	i	nt	nt
O=C(c1ccc(S(=O)(=O)c2ccccc2Cl)c([N+](=O)[O-])c1)N1CCCCCC1	i	-7	i	i	0.13	i
CCn1c(C)cc(C=C2C(=O)c3ccccc3C2=O)c1C	i	-6	i	i	0.13	i
COc1ccc(NC(=O)CN2CCOCC2)cc1	i	7.0*	i	i	1.8	i
CC(=O)N(Cc1ccc(Br)cc1)c1cccc(C)c1C	i	-6	i	i	-4.9*	i
C=CCNc1nc(C)c(CNc2c(C)cc(C)cc2C)nc1C#N	i	-13	i	i	-0.07	i
Fc1ccc(C2CC(c3ccco3)=NN2c2ccccc2)cc1 (configuration not stated)	-7.9*	-17	7*	i	0.58	i
COc1ccc(N(Cc2cc3cc(OC)ccc3[nH]c2=O)S(=O)(=O)c2ccc(NC(C)=O)cc2)cc1	i	-23	i	i	-0.5	i
CSc1ccc(C2=CC(=O)C[C@H](c3ccc(Cl)cc3)C2)cc1	nt	nt	nt	i	nt	nt
Cn1c2ccccc2c(=O)c2ccc(NCc3ccc4c(c3)OCO4)cc21	nt	nt	nt	i	nt	nt
CCCCn1c(=N)n(CC(O)COc2cccc(C)c2)c2ccccc21 (configuration not stated)	i	-24	7*	i	-5.2*	i
O=C(Nc1ccccc1)NC1CCCCCCC1	i	-8	i	i	-1.6	i
CCSc1nc(C2CC2)cc(-c2cccs2)c1C#N	-6.8*	-7	i	i	-0.29	i
CCCCCc1cc(=O)oc2c(C(CCN3CCCCC3)c3ccc(OC)cc3)c(OC)cc(OC)c12 (configuration not stated)	i	-26	7*	i	-1.5	i
CCCCCCc1cc2cc(C(N)=O)c(=N)oc2cc1O	i	-59	29*	nt	-17	i
CCOC(=O)c1cc(-c2ccc(F)cc2)n(CCC(=O)NC2CCN(Cc3ccccc3)CC2)c1C	i	-12	i	i	-4.6*	i
COCCNC(=O)c1csc(Nc2cccc3ccccc23)n1	i	-8	i	i	1.2	i
CCOC(=O)c1c(NC(=O)CSc2nnnn2C)sc(C)c1-c1ccc(C)cc1	-6.6*	-14	i	i	2.3	i
NC(=O)C1CCN(CC(=O)Nc2ccc(S(=O)(=O)N3CCOCC3)cc2)CC1	i	-4	i	i	-0.42	i
O=C1c2ccccc2NC(c2cccc([N+](=O)[O-])c2)N1CCc1ccccc1 (configuration not stated)	-6.6*	-9	i	i	0.39	i
Cc1cc(C)c2cc(C#N)c(N3CCCN(C(=S)NCCCN(C)C)CC3)nc2c1	i	-13	i	i	-6.6*	i
COc1ccc(C2CCCN2CC(O)COc2ccccc2C(C)C)cc1 (configuration not stated)	i	-16	i	i	-11*	i
Cc1ccc(C2=NN(C(=O)c3ccco3)C(O)(C(F)(F)F)C2)cc1 (configuration not stated)	i	-5	i	i	-4.6*	i
Cc1ccc(C(OCC(O)CNC(C)c2ccccc2)c2ccccc2)cc1 (configuration not stated)	i	-18	i	i	-6*	i
O=C(CCC(=O)c1ccc(Cl)cc1)OCC(=O)c1ccccc1	i	8.9*	i	i	-0.86	i
SMILES	KCNK9 block	hERG rescue	KCNQ1 block	KCNK3 block	Kir21 inh	KCNQ1 pot
CCNS(=O)(=O)c1ccc(OC)c(C(=O)NC2CCCCC2)c1	i	-6	i	i	0.02	i
Nc1cccc2cc(-c3ccccc3)oc12	nt	nt	nt	i	nt	nt
CCN(c1nc(C)cc(OC)n1)S(=O)(=O)c1ccccc1	i	-7	i	i	-6.6*	i
Cc1ccc(-c2cc(C(=O)Nc3c(C)n(C)n(-c4ccccc4)c3=O)[nH]n2)c(O)c1C	i	-20	i	i	-0.62	i
O=C(Oc1ccc(C(=S)N2CCOCC2)cc1Cl)c1ccccc1F	i	-3	i	i	-5.8*	i
CC1=CC2=NC(=O)/C(=C\c3cc(C)n(-c4cccc(Cl)c4)c3C)C(=N)N2O1	i	-5	i	i	-1.8	i
O=C(O)CC12CC3CC(C1)CC(n1ncc(N4CCC5(CC4)OCCO5)c(Cl)c1=O)(C3)C2	i	-9	i	i	0.07	i
CC1=C(C(=O)OCc2ccccc2)C(c2cccs2)N2C(=O)CCSC2=N1 (configuration not stated)	i	-20	i	i	-0.65	i
COc1ccc(NS(=O)(=O)c2ccc(OC)c3ccccc23)cn1	i	-12	i	i	-5.3*	i
COc1cc2c(cc1C1NC(=S)NC(C)=C1C(=O)N(C)C)CCCC2 (configuration not stated)	i	-3	i	i	-0.68	i
CC1=CC2=NC(=O)/C(=C\c3cccn3CCOc3cc(C)cc(C)c3)C(=N)N2O1	-7.9*	-5	i	i	1.3	i
O=C(Nc1nc(-c2ccc(S(=O)(=O)N3CCCC3)cc2)cs1)c1cccs1	nt	nt	nt	-11*	nt	nt
COCCCNC(=S)NCCNc1nc2c(C)c(C)ccc2cc1C#N	nt	nt	nt	i	nt	nt
O=C(O)CCS(=O)(=O)c1nc(-c2cccs2)cc(C(F)(F)F)n1	i	-9	i	i	-1.2	i
c1coc(C2Nc3cccc4cccc(c34)N2)c1	i	-12	i	nt	0.39	i
CCOC(=O)CNC1CC(=O)N(c2cccc(Cl)c2)C1=O (configuration not stated)	i	5.3*	i	i	0.59	i
CCOC(=O)[C@H]1[C@H]2COc3ccc(OC)cc3[C@@H]2N2C(=O)CN(CCc3c[nH]c4ccccc34)C(=O)[C@@]12C	nt	nt	nt	i	nt	nt
CN1CCC(Oc2ccccc2Sc2ccc(C(F)(F)F)cc2)CC1	i	-16	i	i	-11*	i
COC(=O)C1CCCN1C(=O)COc1ccc(Cl)cc1Br (configuration not stated)	i	5.1*	i	i	0.32	8*
N#Cc1ccsc1NC(=O)c1ccc(Cl)c([N+](=O)[O-])c1	i	-15	7*	i	0.84	i
Cc1n[nH]c(C)c1S(=O)(=O)N1CCc2ccccc2C1	i	-11	i	i	-0.42	i
CCOC(=O)CNC(=O)CN1CCCN(S(=O)(=O)c2ccc(Br)s2)CC1	nt	nt	nt	i	nt	nt
Cn1cnc([N+](=O)[O-])c1S(=O)(=O)c1ccc(Cl)cc1	i	-2	i	i	-6.8*	i
